Experimental data taken from the M2OR odorant receptor database.

Each compound was assayed against T1, OR5K3 (Homo sapiens) (UniProt A6NET4). Details: stereoisomer not certain.
T1 sequence (whole entry): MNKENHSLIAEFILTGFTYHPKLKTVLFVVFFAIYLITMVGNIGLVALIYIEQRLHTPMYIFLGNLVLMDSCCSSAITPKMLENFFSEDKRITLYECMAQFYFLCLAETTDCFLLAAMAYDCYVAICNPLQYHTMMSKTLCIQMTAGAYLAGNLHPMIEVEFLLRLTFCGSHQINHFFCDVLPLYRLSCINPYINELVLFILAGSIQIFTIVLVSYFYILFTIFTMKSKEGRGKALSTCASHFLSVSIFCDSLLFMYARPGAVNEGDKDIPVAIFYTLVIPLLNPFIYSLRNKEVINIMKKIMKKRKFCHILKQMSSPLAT
Summary of the method: (§1)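 Values were gathered from published papers (main text and supplementary material), with extra details requested from the original authors when needed, and checked for typos and inconsistencies. Each receptor–molecule pair is called responsive (active) if the original authors judged the measured signal statistically different from baseline, and non-responsive (inactive) otherwise. Assay methods varied by source, often transient mammalian cell-line luciferase assays. Recorded details include cell line, G-protein, co-transfected protein and tags.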

Odorant receptor agonist call, inactive:
CC1CCc2nccnc21 (configuration not stated), CC(=O)c1c(C)c([N+](=O)[O-])c(C(C)(C)C)c([N+](=O)[O-])c1C, COc1nccnc1C(C)C, CCc1nccnc1OC, CCC(C)c1nccnc1OC (configuration not stated), Cc1cnccn1, CCC(S)C(C)CO (configuration not stated), CCc1nccnc1C, Cc1cnc(C)cn1, CC1=C(O)C(=O)C(C)O1 (configuration not stated), CC1CCCCCCCCCCCCC(=O)C1 (configuration not stated), CC1=C(O)C(=O)OC1C (configuration not stated), CCCCCC(=O)C(C)C(C)=O (configuration not stated), CC(=O)c1cnccn1, CCC1OC(=O)C(O)=C1C (configuration not stated), CCc1nccnc1C(C)=O, CCCC(S)CCOC(C)=O (configuration not stated), CCc1ncc(C)nc1CC, CCCCCCC=CCCC=O, CCCCC(S)C(C)CO (configuration not stated), Cc1cnc(C)c(C)n1, Cc1cncc(C)n1, Cc1nccnc1C, CCCCCC(S)C(C)CO (configuration not stated), CC1=NC(C)C(C)S1 (configuration not stated), C=Cc1cnccn1, CC(=O)c1nccnc1C, COc1cnccn1, CC(CO)CS (configuration not stated), CCC1OC(C)=C(O)C1=O (configuration not stated), CCc1nccnc1CC

Each compound was assayed against T2, OR5K4 (Homo sapiens) (UniProt A6NMS3). Details: stereoisomer not certain.
T2 sequence (whole entry): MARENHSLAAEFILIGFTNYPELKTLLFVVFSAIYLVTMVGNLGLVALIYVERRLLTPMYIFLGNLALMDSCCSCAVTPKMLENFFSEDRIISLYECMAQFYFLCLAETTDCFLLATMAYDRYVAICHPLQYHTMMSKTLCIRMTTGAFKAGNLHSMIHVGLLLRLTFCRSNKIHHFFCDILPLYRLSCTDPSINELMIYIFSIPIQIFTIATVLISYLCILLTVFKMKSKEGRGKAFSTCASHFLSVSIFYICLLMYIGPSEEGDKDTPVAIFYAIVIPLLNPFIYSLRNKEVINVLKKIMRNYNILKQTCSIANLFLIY
Summary of the method: as §1

Odorant receptor agonist call, inactive:
CC1CCc2nccnc21 (configuration not stated), CC(=O)c1c(C)c([N+](=O)[O-])c(C(C)(C)C)c([N+](=O)[O-])c1C, COc1nccnc1C(C)C, CCc1nccnc1OC, CCC(C)c1nccnc1OC (configuration not stated), Cc1cnccn1, CCC(S)C(C)CO (configuration not stated), CCc1nccnc1C, Cc1cnc(C)cn1, CC1=C(O)C(=O)C(C)O1 (configuration not stated), CC1CCCCCCCCCCCCC(=O)C1 (configuration not stated), CC1=C(O)C(=O)OC1C (configuration not stated), CCCCCC(=O)C(C)C(C)=O (configuration not stated), CC(=O)c1cnccn1, CCC1OC(=O)C(O)=C1C (configuration not stated), CCc1nccnc1C(C)=O, CCCC(S)CCOC(C)=O (configuration not stated), CCc1ncc(C)nc1CC, CCCCCCC=CCCC=O, CCCCC(S)C(C)CO (configuration not stated), Cc1cnc(C)c(C)n1, Cc1cncc(C)n1, Cc1nccnc1C, CCCCCC(S)C(C)CO (configuration not stated), CC1=NC(C)C(C)S1 (configuration not stated), C=Cc1cnccn1, CC(=O)c1nccnc1C, COc1cnccn1, CC(CO)CS (configuration not stated), CCC1OC(C)=C(O)C1=O (configuration not stated), CCc1nccnc1CC
